Source: PubChem (several laboratories)
RBBP9 inhibitor: blocks human serine hydrolase RBBP9; 220,000 tested, 0.2% active; recombinant RBBP9, FP-Rh probe fluorescence polarization; inhibition, % at 7.94 µM; O75884;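 active means inhibition above the campaign mean of all tested compounds plus 3 SD, cut at about 14% in these data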;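 further: plate controls were DMSO wells with RBBP9 for no effect and wells lacking RBBP9 protein for full effect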
Target sequence (O75884 whole entry, looked up): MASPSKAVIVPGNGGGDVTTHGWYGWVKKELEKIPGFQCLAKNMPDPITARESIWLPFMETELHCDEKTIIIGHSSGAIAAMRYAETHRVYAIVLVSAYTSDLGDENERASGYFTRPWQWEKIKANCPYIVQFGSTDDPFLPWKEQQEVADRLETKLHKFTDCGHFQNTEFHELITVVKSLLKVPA
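System: RBBP9 protein / Quantity: 2.5 µM RBBP9 dispensing solution, before mixing / Also added: Serine-hydrolase probe FP-Rh, 375 nM pre-mixing / Dosing: 7.94 µM single dose, 0.794% DMSO / Timing: enzyme-compound preincubation 30 min, then probe labeling 45 min, 25 °C / Signal: FP readout at 525/598 nm / Controls: DMSO-treated enzyme wells and wells lacking RBBP9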
14-3-3 Bad inh: disrupts binding of bovine 14-3-3 zeta to phospho-Bad peptide; P63103; TR-FRET 14-3-3zeta/Dy647-pBad peptide displacement, 1 h; inhibition, % at 21.7 µM; 220,000 tested, 0.71% active; AID 781;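 active means inhibition above about 70%, limit read from the data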;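 further: 0% = full 14-3-3 plus peptide FRET controls and 100% = background without 14-3-3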
Target sequence (P63103 whole entry, looked up): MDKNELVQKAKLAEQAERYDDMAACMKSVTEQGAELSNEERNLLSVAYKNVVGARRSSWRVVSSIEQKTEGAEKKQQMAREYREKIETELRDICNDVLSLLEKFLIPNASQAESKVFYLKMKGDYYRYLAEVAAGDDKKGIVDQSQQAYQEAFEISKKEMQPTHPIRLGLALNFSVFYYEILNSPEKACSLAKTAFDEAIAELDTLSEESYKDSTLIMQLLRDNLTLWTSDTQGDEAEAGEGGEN
EBV gp42 inh: blocks Epstein-Barr virus glycoprotein 42 binding; 220,000 tested, 0.42% active; Q1HVG2; AID 1085; Fluorescence polarization binding assay, mP read-out; inhibition, % (tested at 21.74 µM)
eIF4E 4G PPI: blocks eIF4E binding to eIF4G; TR-FRET eIF4E-eIF4GI(517-606) binding, 2 h; inhibition, % at 21.7 µM; P63073+Q04637; 220,000 tested, 0.37% active;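 active means inhibition above about 30%, limit read from the data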;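 further: 0% = full FRET control wells and 100% = background wells lacking eIF4GI fragment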
PKD1 kinase inh: inhibitors of human PKD1 kinase; Q15139; PKD1 kinase fluorescence polarization assay; inhibition, % (test concentration not listed); 200,000 tested, 0.056% active; AID 797
* = called active by the depositor; . = not tested or not shown; [ ] = remark or other dose. Rows were chosen to be rich in hits. Some 1.6% of all compounds tested hit in one or more screens of this group. Unless noted, no stated cut-off is given here; in the data, active means inhibition above about 50%; inactive means the rest.

SMILES	RBBP9 inhibitor	14-3-3 Bad inh	EBV gp42 inh	eIF4E 4G PPI	PKD1 kinase inh
O=[N+]([O-])c1ccccc1/C=C/C=N/n1c(-c2ccc(Cl)cc2)n[nH]c1=S	3.1	79.0*	85.8*	-34.6	-7.0
CCCC(C(=O)OCC)P(=O)(c1ccccc1)c1ccccc1 (stereo unspecified)	5.0	84.3*	-13.0	3.3	-3.6
Nc1cccc(-c2nc3cc(S(=O)(=O)c4ccc5oc(-c6cccc(N)c6)nc5c4)ccc3o2)c1	-0.4	87.4*[fluorescence artefact?]	-16.3	-45.9	-1.7
O=C(O)c1ccccc1Nc1ccnc(Cl)n1	-0.4	-3.6	-15.4	74.5*	.
O=C(NN=C1CCCCC1)c1ccccc1OCc1ccc(F)cc1	-1.6	-17.2	-5.6	-1.9	-1.4
CC(Nc1ccc(N2CCOCC2)cc1)C(=O)N1c2ccccc2CC1C (stereo unspecified)	3.9	84.3*	-15.1	3.0	.
Cc1cc(C)cc(Nc2cc(=O)n(C3CCCCC3)c(=O)[nH]2)c1	-10.0	-4.0	9.2	3.3	1.0
CC1(C)C2CCC(C2)C1(C)NC(=O)CN1CCN(Cc2ccccc2)CC1 (stereo unspecified)	0.6	72.3*	-11.2	-1.9	8.0
O=c1cc(-c2ccccc2)[nH]c2ccccc12	-5.9	13.2	-18.6	48.5*[fluorescence artefact?]	3.2
Cc1[nH]c2ccccc2c1/C=N/NC(=O)c1cc(C(C)(C)C)[nH]n1	0.9	-0.5	-14.7	1.3	.
O=C(c1ccco1)N1CCN(Cc2ccc(Cl)cc2)CC1	-8.1	78.2*	6.3	4.6	3.4
O=C1C2C3C=CC(CO)(O3)C2C(=O)N1c1ccccc1-c1ccccc1 (stereo unspecified)	33.2*	7.8	-22.5	3.0	-4.1
COC(=O)C1=C(C)N(Cc2ccc(C)cc2)C(=O)/C1=C\c1ccc(O)c(OC)c1	-0.1	-3.0	-33.7	1.4	-8.9
COc1ccc(C(C)=O)c2c(O)cccc12	-6.5	-1.6	6.8	1.8	1.8
COc1ccc(OC)c(/C=N/NC(=O)CSc2cc(C)nc3c(OC)cccc23)c1	-7.5	86.2*	-41.5	21.0	-0.1
CC1CCCC(NC(=O)COC(=O)CN2C(=O)C3CCCCC3C2=O)C1C (stereo unspecified)	-7.1	8.5	-5.1	-0.5	-12.7
O=C(O)CCN1Cc2ccccc2C1=O	-0.7	85.1*	-10.0	1.9	5.5
CCc1cc(/C(Cc2ccccn2)=N\O)c(O)cc1O	5.0	-0.3	-6.4	-0.8	-1.3
Cc1cc[n+](-c2[nH]c(=O)sc2/C=N/N=C(\[O-])c2ccccc2)cc1C	-5.7	-10.9	136.8*	4.4	-3.0
CCCSCCCNC(=O)CC1Oc2ccccc2NC1=O (stereo unspecified)	-7.0	6.7	67.8*	0.0	-8.3
CSc1nc(-c2ccc(Cl)cc2)nn1S(=O)(=O)c1ccccc1	-6.5	1.2	-2.3	1.9	1.2
O=Cc1ccc2noc(-c3ccc(F)cc3)c2c1	-7.1	13.1	151.1*	3.3	8.2
COc1ccc(C(=O)NCCCn2ccnc2)cc1[N+](=O)[O-]	-1.7	1.3	-16.1	-9.7	.
COc1cc2[nH]c(=O)n(Cc3ccc(C(=O)NC4CCCC4)cc3)c(=O)c2cc1OC	-3.2	7.4	-9.4	-2.3	-1.6
COc1ccc(C2C=C(c3ccccc3)Nc3ncnn32)cc1 (stereo unspecified)	0.8	-9.4	-1.9	4.8	-2.1
SMILES	RBBP9 inhibitor	14-3-3 Bad inh	EBV gp42 inh	eIF4E 4G PPI	PKD1 kinase inh
O=C(CSc1nnc(-c2ccco2)o1)c1ccc([N+](=O)[O-])cc1	-2.4	-5.0	-29.0	92.8*	.
CC(NC(=O)Nc1ccccc1)C(c1ccccc1)N1CCOCC1 (stereo unspecified)	-8.4	-5.7	-5.3	6.1	-7.4
Cc1ccc(NC(=O)COC(=O)c2ccc(OCc3c(C)noc3C)cc2)cc1S(=O)(=O)N1CCOCC1	-2.9	3.6	-14.0	3.0	0.1
O=C(Nc1nnc(SCc2c(Cl)cccc2Cl)s1)c1ccc2ncsc2c1	0.5	92.6*	4.4	17.9	0.6
Cc1ccc(C)c(S(=O)(=O)Nc2cc(SCC(=O)O)c(O)c3ccccc23)c1	-1.1	83.9*[fluorescence artefact?]	-5.6	34.0*[fluorescence artefact?]	1.7
C/C(=N\Nc1nc2c(s1)CCCC2)c1ccccc1	-2.8	80.2*[fluorescence artefact?]	0.3	8.7	1.1
CC(OC(=O)c1c2c(nc3ccccc13)/C(=C\c1ccc3c(c1)OCO3)CCC2)C(=O)Nc1ccc(S(N)(=O)=O)cc1 (stereo unspecified)	-1.3	-5.8	149.3*	7.7	-11.3
O=C(COc1ccc(Cl)cc1)Nc1ccc(Cl)cn1	-2.9	81.6*	-24.3	3.9	3.2
O=C(CCNS(=O)(=O)c1cccs1)N1CCCCCC1	-6.6	6.3	-7.8	38.0*	3.7
CCN(CC)S(=O)(=O)c1ccc(NC2c3ccccc3C(=O)N2Cc2ccc3c(c2)OCO3)cc1 (stereo unspecified)	-5.5	-2.3	0.4	-4.5	-2.7
